According to ChEMBL document CHEMBL1137390, “Structure-based design of potent small-molecule inhibitors of anti-apoptotic Bcl-2 proteins” (J Med Chem, 2006):
pIC50, pKi: −log10 of the molar value.

Legend:
[1] = molecular target: T1, Apoptosis regulator Bcl-2 (Homo sapiens, UniProt P10415); test: Binding affinity to human Bcl2 by ELISA
[2] = molecular target: T1, Apoptosis regulator Bcl-2; test: Displacement of FAM-Bid from human Bcl2 by FP assay
In short: (§1)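 Competitive fluorescence-polarization binding assay against the recombinant anti-apoptotic protein. Values are reported as Ki ± SD from three to seven independent experiments per compound.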

PC-3 [3] = test: Induction of apoptosis in human PC3 cell at 20 uM by TUNEL assay; type: functional
In short: (§2)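 PC-3 prostate cancer cells were exposed to compound for 4 days, with an untreated control included. Apoptosis was scored by TUNEL using flow cytometry: the BrdU-FITC-positive fraction (M1 marker) is given as the percentage of apoptotic cells.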

PC-3 [4] = test: Induction of apoptosis in human PC3 cell at 5 uM by TUNEL assay; type: functional; in short: as §2
[5] = molecular target: Induced myeloid leukemia cell differentiation protein Mcl-1 (Homo sapiens, UniProt Q07820); test: Displacement of FAM-Bid from human Mcl1 by FP assay
Induced myeloid leukemia cell differentiation protein Mcl-1, sequence (Q07820 whole entry): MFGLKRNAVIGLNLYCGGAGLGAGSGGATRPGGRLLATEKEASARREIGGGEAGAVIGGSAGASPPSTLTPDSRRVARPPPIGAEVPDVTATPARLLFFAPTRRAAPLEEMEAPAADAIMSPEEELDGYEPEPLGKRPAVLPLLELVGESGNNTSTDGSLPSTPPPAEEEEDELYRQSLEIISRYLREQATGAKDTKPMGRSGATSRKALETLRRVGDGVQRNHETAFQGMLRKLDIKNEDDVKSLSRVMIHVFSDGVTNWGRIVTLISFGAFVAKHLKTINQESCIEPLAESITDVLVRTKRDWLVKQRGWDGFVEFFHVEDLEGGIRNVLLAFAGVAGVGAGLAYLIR

Bcl-2-like protein 1 = Bcl-2-like protein 1 (Homo sapiens, UniProt Q07817); test: Displacement of FAM-Bak from human Bcl-xL by FP assay; in short: as §1
Bcl-2-like protein 1, sequence (Q07817 whole entry): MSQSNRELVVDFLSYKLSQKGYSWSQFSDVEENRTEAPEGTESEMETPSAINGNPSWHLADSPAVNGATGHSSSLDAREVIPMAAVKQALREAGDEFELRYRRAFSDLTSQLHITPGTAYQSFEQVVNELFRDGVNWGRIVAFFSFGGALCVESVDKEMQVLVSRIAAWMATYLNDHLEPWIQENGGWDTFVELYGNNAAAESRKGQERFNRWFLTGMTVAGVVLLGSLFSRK

PC-3 [6] = test: Induction of apoptosis in human PC3 cell at 1.25 uM by TUNEL assay; type: functional; in short: as §2

T1 sequence (P10415 whole entry): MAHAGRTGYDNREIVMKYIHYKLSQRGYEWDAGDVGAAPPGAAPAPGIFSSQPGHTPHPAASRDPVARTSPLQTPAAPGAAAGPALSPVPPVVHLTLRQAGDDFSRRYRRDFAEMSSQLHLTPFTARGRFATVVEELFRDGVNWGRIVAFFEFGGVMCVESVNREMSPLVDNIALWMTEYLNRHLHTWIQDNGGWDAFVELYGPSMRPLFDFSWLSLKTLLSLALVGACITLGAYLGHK

Row | SMILES | pIC50 [1] | pKi [2] | pKi [5] | further results
1 | COc1c(Cc2ccccc2C(C)C)cc(C(=O)Nc2ccc(S(=O)(=O)c3ccccc3C(C)(C)C)cc2)c(OC)c1OC |  | 4.60 |  | Activity (PC-3 [3]): 1.2%
2 | CC[C@H](C)[C@H](NC(=O)[C@H](CC(N)=O)NC(=O)[C@H](CCCN=C(N)N)NC(=O)[C@@H](NC(=O)[C@@H](NC(=O)[C@H](CC(=O)O)NC(=O)[C@H](CCC(=O)O)NC(=O)[C@@H](N)CCC(N)=O)[C@@H](C)CC)[C@@H](C)CC)C(=O)N[C@@H](C)C(=O)N[C@@H](CCCN=C(N)N)C(=O)N[C@@H](Cc1c[nH]cn1)C(=O)N[C@@H](CC(C)C)C(=O)N[C@@H](C)C(=O)N[C@@H](CCC(N)=O)C(=O)N[C@H](C(=O)NCC(=O)N[C@@H](CC(=O)O)C(=O)N[C@@H](CO)C(=O)N[C@@H](CCSC)C(=O)N[C@@H](CC(=O)O)C(=O)N[C@@H](CCCN=C(N)N)C(=O)O)C(C)C |  |  | 7.92 | pIC50 [5]: 7.28
3 | Cc1cc2c(C(C)C)c(O)c(O)c(C=O)c2c(O)c1-c1c(C)cc2c(C(C)C)c(O)c(O)c(C=O)c2c1O [GOSSYPOL] |  |  | 6.74 | pKi (Bcl-2-like protein 1): 6.32

Now from value to compound, other results behind:

Row | pIC50 [1] | pKi [2] | pKi [5] | SMILES | further results
4 | 4.27 | 4.62 |  | CC(C)c1cc(C(=O)Nc2ccccc2)c(O)c(O)c1O | 
5 | 5.14 | 5.08 |  | O=C(Nc1ccccc1)c1cc(Cc2ccccc2)c(O)c(O)c1O | 
6 | 5.80 | 6.03 |  | O=C(Nc1ccc(S(=O)(=O)c2ccccc2)cc1)c1cc(Cc2ccccc2)c(O)c(O)c1O | 
7 | 6.15 | 6.54 | 6.59 | CC(C)c1ccccc1Cc1cc(C(=O)Nc2ccc(S(=O)(=O)c3ccccc3C(C)(C)C)cc2)c(O)c(O)c1O | Activity (PC-3 [4]): 89.5%; pIC50 [5]: 5.99; pIC50 (Bcl-2-like protein 1): 5.18; pKi (Bcl-2-like protein 1): 5.95; Activity (PC-3 [6]): 11.2%
